Laboratory results published in ChEMBL document CHEMBL2150987, “Synthesis and evaluation of novel 1,3,4-oxadiazole derivatives of marine bromopyrrole alkaloids as antimicrobial agent” (2012).
≈ marks a conversion by molar mass, not a printed value.

Columns and labels:
Assay type in all cases: functional
[1] = test system: Candida albicans; experiment: Antifungal activity against Candida albicans after 48 hrs by […]
[2] = test system: Mycobacterium tuberculosis; experiment: Antitubercular activity against Mycobacterium tuberculosis H37Rv after 7 days by resazurin microtiter assay; conditions: 168 h
[3] = test system: Escherichia coli; experiment: Antibacterial activity against Escherichia coli ATCC 25922 after 24 hrs by broth dilution method; conditions: ATCC 25922, 24 h
Outline: (§1)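 Nutrient broth containing logarithmic twofold serial dilutions of compound, inoculated with about 5 × 10⁵ CFU/mL of actively dividing bacteria, incubated 24 h at 37 °C. Growth was read visually and spectrophotometrically. MIC was the lowest concentration (highest dilution) that arrested growth. Ciprofloxacin served as standard.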

[4] = test system: Pseudomonas aeruginosa; experiment: Antibacterial activity against Pseudomonas aeruginosa ATCC 27853 after 24 hrs by broth dilution method; conditions: ATCC 27853, 24 h; outline: as §1
[5] = test system: Klebsiella pneumoniae; experiment: Antibacterial activity against Klebsiella pneumoniae after 24 hrs by broth dilution method; outline: as §1
[6] = test system: Staphylococcus aureus; experiment: Antibacterial activity against Staphylococcus aureus ATCC 25923 after 24 hrs by broth dilution method; conditions: ATCC 25923, 24 h; outline: as §1

Row | Structure (SMILES) | MIC [1] | MIC [2] | MIC [3] | MIC [4] | MIC [5] | MIC [6]
1 | Oc1ccccc1-c1nnc(-c2cc(Br)c(Br)[nH]2)o1 | 6.25 µg/mL (≈ 16.2 µM) | 36.5 µg/mL (≈ 94.8 µM) | 3.12 µg/mL (≈ 8.12 µM) | 12.5 µg/mL (≈ 32.5 µM) | 100 µg/mL (≈ 260 µM) | 1.56 µg/mL (≈ 4.05 µM)
2 | Brc1cc(-c2nnc(/C=C/c3ccccc3)o2)[nH]c1Br | 12.5 µg/mL (≈ 31.6 µM) | 78.5 µg/mL (≈ 199 µM) | 12.5 µg/mL (≈ 31.6 µM) | 6.25 µg/mL (≈ 15.8 µM) | 100 µg/mL (≈ 253 µM) | 3.12 µg/mL (≈ 7.91 µM)
3 | Oc1ccc(-c2nnc(-c3cc(Br)c(Br)[nH]3)o2)cc1 | 12.5 µg/mL (≈ 32.5 µM) | 25 µg/mL (≈ 64.9 µM) | 12.5 µg/mL (≈ 32.5 µM) | 6.25 µg/mL (≈ 16.2 µM) | 100 µg/mL (≈ 260 µM) | 12.5 µg/mL (≈ 32.5 µM)
4 | Fc1ccc(Cl)c(-c2nnc(-c3cc(Br)c(Br)[nH]3)o2)c1 | 12.5 µg/mL (≈ 29.7 µM) | 6.5 µg/mL (≈ 15.4 µM) | 1.56 µg/mL (≈ 3.7 µM) | 6.25 µg/mL (≈ 14.8 µM) | 100 µg/mL (≈ 237 µM) | 1.56 µg/mL (≈ 3.7 µM)
5 | O=[N+]([O-])c1ccc(-c2nnc(-c3cc(Br)c(Br)[nH]3)o2)cc1 | 1.56 µg/mL (≈ 3.77 µM) | 9 µg/mL (≈ 21.7 µM) | 1.56 µg/mL (≈ 3.77 µM) | 6.25 µg/mL (≈ 15.1 µM) | 100 µg/mL (≈ 242 µM) | 1.56 µg/mL (≈ 3.77 µM)
6 | Brc1cc(-c2nnc(-c3cc(Br)c(Br)[nH]3)o2)[nH]c1Br | 1.56 µg/mL (≈ 3.02 µM) | 3.5 µg/mL (≈ 6.79 µM) | 1.56 µg/mL (≈ 3.02 µM) | 6.25 µg/mL (≈ 12.1 µM) | 100 µg/mL (≈ 194 µM) | 1.56 µg/mL (≈ 3.02 µM)
7 | Brc1cc(-c2nnc(-c3ccccc3)o2)[nH]c1Br | 12.5 µg/mL (≈ 33.9 µM) | 98.7 µg/mL (≈ 267 µM) | 12.5 µg/mL (≈ 33.9 µM) | 6.25 µg/mL (≈ 16.9 µM) | 100 µg/mL (≈ 271 µM) | 6.25 µg/mL (≈ 16.9 µM)
8 | COc1cc(/C=C/c2nnc(-c3cc(Br)c(Br)[nH]3)o2)ccc1O | 12.5 µg/mL (≈ 28.3 µM) | 112 µg/mL (≈ 255 µM) | 12.5 µg/mL (≈ 28.3 µM) | 12.5 µg/mL (≈ 28.3 µM) | 100 µg/mL (≈ 227 µM) | 1.56 µg/mL (≈ 3.54 µM)
9 | Brc1cc(-c2nnc(-c3ccncc3)o2)[nH]c1Br | 12.5 µg/mL (≈ 33.8 µM) | 3.5 µg/mL (≈ 9.46 µM) | 12.5 µg/mL (≈ 33.8 µM) | 12.5 µg/mL (≈ 33.8 µM) | 100 µg/mL (≈ 270 µM) | 1.56 µg/mL (≈ 4.22 µM)
10 | Brc1cc(-c2nnc(/C=C/C3=COc4ccccc4C3)o2)[nH]c1Br | 12.5 µg/mL (≈ 27.8 µM) | 2 µg/mL (≈ 4.45 µM) | 3.12 µg/mL (≈ 6.96 µM) | 12.5 µg/mL (≈ 27.8 µM) | 100 µg/mL (≈ 223 µM) | 1.56 µg/mL (≈ 3.47 µM)
11 | Sc1nnc(-c2cc(Br)c(Br)[nH]2)o1 | 12.5 µg/mL (≈ 38.5 µM) | 54.5 µg/mL (≈ 168 µM) | 12.5 µg/mL (≈ 38.5 µM) | 12.5 µg/mL (≈ 38.5 µM) | 100 µg/mL (≈ 308 µM) | 12.5 µg/mL (≈ 38.5 µM)
12 | CSc1nnc(-c2cc(Br)c(Br)[nH]2)o1 | 12.5 µg/mL (≈ 36.9 µM) | 89.5 µg/mL (≈ 264 µM) | 12.5 µg/mL (≈ 36.9 µM) | 25 µg/mL (≈ 73.7 µM) | 100 µg/mL (≈ 295 µM) | 12.5 µg/mL (≈ 36.9 µM)
13 | CCSc1nnc(-c2cc(Br)c(Br)[nH]2)o1 | 12.5 µg/mL (≈ 35.4 µM) | 118 µg/mL (≈ 334 µM) | 12.5 µg/mL (≈ 35.4 µM) | 25 µg/mL (≈ 70.8 µM) | 100 µg/mL (≈ 283 µM) | 12.5 µg/mL (≈ 35.4 µM)
14 | Brc1cc(-c2nnc(Sc3ccccc3)o2)[nH]c1Br | 6.25 µg/mL (≈ 15.6 µM) | 23.5 µg/mL (≈ 58.6 µM) | 12.5 µg/mL (≈ 31.2 µM) | 25 µg/mL (≈ 62.3 µM) | 100 µg/mL (≈ 249 µM) | 12.5 µg/mL (≈ 31.2 µM)
15 | O=C(CSc1nnc(-c2cc(Br)c(Br)[nH]2)o1)c1ccccc1 | 1.56 µg/mL (≈ 3.52 µM) | 1.5 µg/mL (≈ 3.39 µM) | 3.12 µg/mL (≈ 7.05 µM) | 12.5 µg/mL (≈ 28.2 µM) | 100 µg/mL (≈ 226 µM) | 12.5 µg/mL (≈ 28.2 µM)
16 | O=C(Cc1ccccc1)c1nnc(-c2cc(Br)c(Br)[nH]2)o1 | 12.5 µg/mL (≈ 30.4 µM) | 146 µg/mL (≈ 355 µM) | 3.12 µg/mL (≈ 7.6 µM) | 12.5 µg/mL (≈ 30.4 µM) | 100 µg/mL (≈ 243 µM) | 3.12 µg/mL (≈ 7.6 µM)
17 | Nc1ccc(-c2nnc(-c3cc(Br)c(Br)[nH]3)o2)cc1 | 12.5 µg/mL (≈ 32.5 µM) | 16.5 µg/mL (≈ 43 µM) | 1.56 µg/mL (≈ 4.06 µM) | 6.25 µg/mL (≈ 16.3 µM) | 100 µg/mL (≈ 260 µM) | 3.12 µg/mL (≈ 8.14 µM)
18 | Clc1ccc(-c2nnc(-c3cc(Br)c(Br)[nH]3)o2)cc1 | 12.5 µg/mL (≈ 31 µM) | 9.5 µg/mL (≈ 23.5 µM) | 1.56 µg/mL (≈ 3.87 µM) | 6.25 µg/mL (≈ 15.5 µM) | 100 µg/mL (≈ 248 µM) | 1.56 µg/mL (≈ 3.87 µM)
19 | COc1ccc(-c2nnc(-c3cc(Br)c(Br)[nH]3)o2)cc1 | 12.5 µg/mL (≈ 31.3 µM) | 56.5 µg/mL (≈ 142 µM) | 3.12 µg/mL (≈ 7.83 µM) | 6.25 µg/mL (≈ 15.7 µM) | 100 µg/mL (≈ 251 µM) | 3.12 µg/mL (≈ 7.83 µM)
20 | Clc1ccc(-c2nnc(-c3cc(Br)c(Br)[nH]3)o2)c(Cl)c1 | 12.5 µg/mL (≈ 28.5 µM) | 1.6 µg/mL (≈ 3.65 µM) | 12.5 µg/mL (≈ 28.5 µM) | 6.25 µg/mL (≈ 14.3 µM) | 100 µg/mL (≈ 228 µM) | 6.25 µg/mL (≈ 14.3 µM)
21 | C[C@@H]1[C@H](O)[C@@H](C)/C=C/C=C/C=C/C=C/C=C/C=C/C=C/[C@H](O[C@@H]2O[C@H](C)[C@@H](O)[C@H](N)[C@@H]2O)C[C@@H]2O[C@](O)(C[C@@H](O)C[C@@H](O)[C@H](O)CC[C@@H](O)C[C@@H](O)CC(=O)O[C@H]1C)C[C@H](O)[C@H]2C(=O)O [AMPHOTERICIN B] | 1.56 µg/mL (≈ 1.69 µM) | – | – | – | – | –
22 | O=C(O)c1cn(C2CC2)c2cc(N3CCNCC3)c(F)cc2c1=O [CIPROFLOXACIN] | – | – | – | 3.12 µg/mL (≈ 9.43 µM) | 1.56 µg/mL (≈ 4.71 µM) | 1.56 µg/mL (≈ 4.71 µM)
23 | NNC(=O)c1ccncc1 [ISONIAZID] | – | 0.4 µg/mL (≈ 2.92 µM) | – | – | – | –
